Results on three compounds are retold here after ChEMBL document CHEMBL1148362 (J Med Chem, 2004).

Where only a bound is given, the exact number is not on record here.

One assay relates to CCRF-CEM. Description: Inhibition of cell growth in CEM leukemia T cells was determined. Format: functional. The settings on record: Homo sapiens.
For another assay, the system named is Jurkat. Description: Inhibition of IL-2 production was determined in Jurkat cells after PMA/PHA activation by Enzyme immunoassay. In kind it is functional, cell-based. To be noted: Homo sapiens. The method in brief: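 Human Jurkat leukemia T-cells exposed to test agents 30 min before PMA activation. Cell-free supernatants collected after 24 h and total IL-2 quantified by competitive enzyme immunoassay. Dose–response tested up to 10 μM. IC50 derived. PDTC control included in all experiments.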

The next assay has as its system THP-1. Put plainly: Inhibition of TNF-alpha production was determined in THP-1cells after LPS activation by Enzyme immunoassay. In kind it is functional, cell-based. The settings on record: Homo sapiens. The method in brief: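 Human monocytic THP-1 cells treated 30 min before LPS activation, then incubated 3 h. TNF-α in the output measured by competitive enzyme immunoassay and IC50 derived. Values are mean of two experiments with standard deviation. PDTC served as control.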

Assay [1] concerns Nuclear factor NF-kappa-B (Homo sapiens). Put plainly: Inhibition of DNA binding of NF-uM) PMA/PHA activated Jurkat cells; No significant inhibition.

In the case of `Nc1nc(C2=C3C(=Nc4ccccc43)C(=O)NCC2)c(O)[nH]1`, the GI50 with CCRF-CEM was 1.73 µM. Also, the half-maximal inhibitory concentration (IC50) in the assay on Jurkat was 3.55 µM; in the assay on THP-1, 8.16 µM.
Consider `Cn1c2c(c3ccccc31)/C(=C1\N=C(N)NC1=O)CCNC2=O`, for which the GI50 with CCRF-CEM amounted to 14.3 µM. The IC50 in the assay on Jurkat and with THP-1 was more than 10 µM throughout. Further, the inhibition entry in assay [1] was “No effect”.
Compound `NC1=NC(=O)/C(=C2\CCNC(=O)c3[nH]c(Br)cc32)N1` [HYMENIALDISINE] registered a 50% growth inhibitory concentration (GI50) in the assay with CCRF-CEM of 1.61 µM. The IC50 in the assay with Jurkat was found to be 2.41 µM; in the assay on THP-1 it was 1.36 µM.
